Data from ChEMBL document CHEMBL1955718, “Discovery of new orally effective analgesic and anti-inflammatory hybrid furoxanyl N-acylhydrazone derivatives” (Bioorg Med Chem, 2012).
The source made the active and inactive calls.

Assays:
[1] = test system: Salmonella typhimurium; experiment: Induction of mutagenesis in Salmonella Typhimurium TA98 assessed as number of revertants at 3.1 to 250 ug/plate in absence of mouse liver S9 fraction; type: toxicity, organism-based; settings: salmonella enterica subsp. enterica serovar typhimurium
Procedure, shortened: (§1)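 S. typhimurium TA98, plate incorporation on minimal glucose (Vogel-Bonner) agar. Compounds were in DMSO, dosed in triplicate with a top non-toxic dose of 250 or 350 µg/plate. Runs were without S9 (positive control 4-nitro-o-phenylenediamine, 20 µg/plate) or with 500 µL Aroclor-induced mouse liver S9 (positive control 2-aminofluorene, 10 µg/plate), plus a DMSO control. Revertants were counted manually; mutagenic means ≥2-fold spontaneous revertants at two consecutive doses.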

[2] = test system: Rattus norvegicus; experiment: Antihyperalgesic activity against carrageenan-induced thermal hyperalgesia in Wistar rat assessed as latency of withdrawal response at 100 umol/kg, po administered 1 hr before carrageenan challenge measured after 1 hr by hot plate test; type: functional
Procedure, shortened: (§2)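 Wistar rats of both sexes (150–200 g) were dosed orally as a suspension in 5% arabic gum in saline, with vehicle controls. After 1 h, 0.1 mL 1% carrageenan (1 mg/paw) or saline was injected subplantar into the hind paws. Left hind paw withdrawal latency was read on a 51 °C hot plate at 0–240 min (cut-off 20 s). Δlatency = time-0 minus later latency; mean ± SEM, n = 8–10; t-test.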

[3] = test system: HT-29; experiment: Inhibition of NF-kappaB activation expressed in human HT-29 cells assessed as inhibition of TNFalpha-stimulated IL8 release at 400 uM after 24 hrs by flow cytometric analysis relative to Thal; type: cell-based
Procedure, shortened: (§3)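 Reporter HT-29-NF-κB-hrGFP cells pretreated 2 h with compound (DMSO <0.5%) at the highest concentration with 100% survival, then stimulated with TNF-α (3 ng/mL final) for 18–24 h at 37 °C. IL-8 in clarified supernatant measured by flow cytometric bead assay (500 events). Expressed as % of TNF-α/DMSO control ± SD; thalidomide as reference.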

[4] = Inhibition of soybean lipoxygenase using arachidonic acid as substrate; design: species or system Glycine max
Procedure, shortened: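 Soybean 15-lipoxygenase kit assay, arachidonic acid substrate, H2O2 as lipoxygenating agent in 0.1 M Tris-HCl pH 7.4. Single-point screen at 50 µM. IC50 found by varying concentration over 10–100 µM. Quercetin at 4 µM as positive control; duplicate means; Student t-test.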

[5] = test system: Mus musculus; experiment: Analgesic activity in albino mouse assessed as inhibition of acetic acid-induced abdominal constriction at 100 umol/kg, po administered 1 hr before acetic acid challenge measured after 30 mins relative to control; type: functional; settings: Abdomen
Procedure, shortened: (§4)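 Albino mice of both sexes (18–23 g) were dosed orally as a suspension in 5% arabic gum in saline, with vehicle controls. After 1 h they received 0.6% acetic acid ip (0.1 mL/10 g). Constrictions were counted for 20 min starting 10 min after injection. Data are % inhibition vs vehicle, mean ± SEM, Student t-test.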

[6] = test system: HT-29; experiment: Inhibition of NF-kappaB activation expressed in human HT-29 cells assessed as inhibition of TNFalpha-stimulated IL8 release at 100 uM after 24 hrs by flow cytometric analysis relative to control; type: cell-based; procedure, shortened: as §3
[7] = test system: Salmonella typhimurium; experiment: Induction of mutagenesis in Salmonella Typhimurium TA98 assessed as number of revertants at 3.1 to 250 ug/plate in presence of mouse liver S9 fraction; type: toxicity, organism-based; settings: salmonella enterica subsp. enterica serovar typhimurium; procedure, shortened: as §1
[8] = test system: Rattus norvegicus; experiment: Antihyperalgesic activity against carrageenan-induced thermal hyperalgesia in Wistar rat assessed as latency of withdrawal response at 100 umol/kg, po administered 1 hr before carrageenan challenge measured after 30 to 240 mins by hot plate test; type: functional, organism-based
Procedure, shortened: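 Wistar rats of both sexes (150–200 g) dosed orally at 100 µmol/kg as suspension in 5% arabic gum in saline, vehicle controls. After 1 h, 1% carrageenan (1 mg/paw) or saline injected subplantar. Left hind paw withdrawal latency on hot plate at 51 ± 0.1 °C read at 0–240 min, 20 s cut-off. Δ latency = time-0 latency minus later latency; mean ± SEM, n = 8–10; Student t-test.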

[9] = test system: Salmonella typhimurium; experiment: Induction of mutagenesis in Salmonella Typhimurium TA98 assessed as number of revertants at 4 to 350 ug/plate in presence of mouse liver S9 fraction; type: toxicity, organism-based; settings: salmonella enterica subsp. enterica serovar typhimurium; procedure, shortened: as §1
[10] = test system: Mus musculus; experiment: Analgesic activity in albino mouse assessed as inhibition of acetic acid-induced abdominal constriction at 100 umol/kg, po administered 1 hr before acetic acid challenge measured after 60 mins relative to control; type: functional; settings: Abdomen; procedure, shortened: as §4
[11] = test system: Salmonella typhimurium; experiment: Induction of mutagenesis in Salmonella Typhimurium TA98 assessed as number of revertants at 4 to 350 ug/plate in absence of mouse liver S9 fraction; type: toxicity, organism-based; settings: salmonella enterica subsp. enterica serovar typhimurium; procedure, shortened: as §1
[12] = test system: HT-29; experiment: Inhibition of TNF-alpha-induced NFkappaB activation expressed in human HT-29 cells coexpressing hrGFP at 50 uM after 24 hrs by propidium iodide staining-based flow cytometric analysis relative to control; type: cell-based
Procedure, shortened: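 HT-29 cells stably expressing NF-κB-driven hrGFP given compound (DMSO <0.5%) for 2 h at the maximum non-cytotoxic concentration, then TNF-α at 3 ng/mL final for 18–24 h. Cells trypsinised and stained with propidium iodide; 5000 events gated on FSC/SSC. The %GFP-positive among PI-excluding live cells is normalised to TNF-α/DMSO control, ± SD.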

[13] = test system: Salmonella typhimurium; experiment: Induction of mutagenesis in Salmonella Typhimurium TA98 assessed as number of revertants at 6 to 500 ug/plate in absence of mouse liver S9 fraction; type: toxicity, organism-based; settings: salmonella enterica subsp. enterica serovar typhimurium
[14] = test system: Rattus norvegicus; experiment: Antihyperalgesic activity against carrageenan-induced thermal hyperalgesia in Wistar rat assessed as latency of withdrawal response at 100 umol/kg, po administered 1 hr before carrageenan challenge measured after 3 hrs by hot plate test; type: functional; procedure, shortened: as §2
[15] = test system: HT-29; experiment: Inhibition of NF-kappaB activation expressed in human HT-29 cells assessed as inhibition of TNFalpha-stimulated IL8 release at 50 uM after 24 hrs by flow cytometric analysis relative to control; type: cell-based; procedure, shortened: as §3
[16] = test system: Salmonella typhimurium; experiment: Induction of mutagenesis in Salmonella Typhimurium TA98 assessed as number of revertants at 6 to 500 ug/plate in presence of mouse liver S9 fraction; type: toxicity, organism-based; settings: salmonella enterica subsp. enterica serovar typhimurium

## O=C(N/N=C/c1c(-c2ccccc2)no[n+]1[O-])c1ccc2c(c1)OCO2
[1]
  Activity: Non-toxic
[2]
  inhibition in vivo at 100 µmol/kg: 14%
[3]
  fold change (FC): 16
[4]
  IC50: > 100 µM
[5]
  inhibition in vivo at 100 µmol/kg: 42%
[6]
  inhibition: 4%
[7]
  Activity: Non-toxic

## Cc1c(C(=O)N/N=C/c2ccc(N(C)C)cc2)no[n+]1[O-]
[8]
  Activity: inactive
[9]
  Activity: Non-toxic
[10]
  inhibition in vivo at 100 µmol/kg: 22%
[11]
  Activity: Non-toxic
[6]
  inhibition: 98%

## Cc1[nH]cnc1C(=O)N/N=C/c1ccc2no[n+]([O-])c2c1
[12]
  NF-kappaB activation (% of TNF-alpha control): 71%
[13]
  Activity: Toxic
[5]
  inhibition in vivo at 100 µmol/kg: 46%
[14]
  inhibition in vivo at 100 µmol/kg: 14%
[15]
  inhibition: 51%
[16]
  Activity: Non-toxic
